This note sets out measurements from ChEMBL document CHEMBL4390700, “Design, synthesis and antitumour and anti-angiogenesis evaluation of 22 moscatilin derivatives” (Bioorg Med Chem, 2019).

Activity calls are given as the source filed them. No cut-off for these calls is given here.

Series [1] relates to HCT-116. Description: Induction of morphological changes in human HCT116 cells assessed as induction of cell distortion at 1 to 10 uM incubated for 48 hrs by Hoechst 33342 staining based fluorescence microscopy. It is filed as functional.
The test system of series [2] is HCT-116. In words: Induction of apoptosis in human HCT116 cells assessed as early apoptotic cells level at 10 uM incubated for 48 hrs by Annexin V-FITC and propidium iodide staining based flow cytometry. The series is classed as functional. The essentials:
(§1)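 2×10⁵ cells per well, adhered overnight, then exposed 48 h to compound at 1, 5 or 10 μM. Annexin V-FITC/PI double staining, read by flow cytometry. Annexin V+/PI− counted as early apoptotic, Annexin V+/PI+ as late. Gambogic acid 1 μM comparator.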

In series [3] the test system is HCT-116. In words: Antiproliferative activity against human HCT116 cells incubated for 72 hrs by MTT assay. It is filed as functional, cell-based. The following applies: HCT-116, 72 h. In a few lines: (§2)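 5×10³ cells per well preincubated 12 h at 37 °C, 5% CO₂. Medium replaced with fresh medium containing compound at various concentrations, DMSO ≤0.1%, for 72 h at 37 °C. MTT 0.5 mg/mL final added for 2 h; formazan dissolved in DMSO, A570 read; viability expressed relative to untreated cells.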

The test system of series [4] is HCT-116. Description: Induction of apoptosis in human HCT116 cells assessed as late apoptotic cells level at 5 uM incubated for 48 hrs by Annexin V-FITC and propidium iodide staining based flow cytometry. It is filed as functional. In a few lines: as §1
For orientation: A flow cytometer gives signals particle by particle.

For series [5], the system named is HCT-116. Description: Induction of apoptosis in human HCT116 cells assessed as induction of […] pyknosis at 1 to 10 uM incubated for 48 hrs by DAPI staining based fluorescence microscopy. It is filed as functional, cell-based. The following applies: in the assay text read “Hoechst 33342” for “DAPI”. In a few lines: (§3)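 After 48 h exposure to 1, 5 or 10 μM, nuclei stained with DAPI (methods name Hoechst 33342). Chromatin condensation and nuclear pyknosis scored by fluorescence microscopy at 400× against untreated cells.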

In series [6] the test system is HCT-116. In words: Induction of cell cycle arrest in human HCT116 cells assessed reduction in accumulation at S phase at 5 to 10 uM incubated for 48 hrs by propidium iodide staining based flow cytometry. The series is classed as functional. The essentials: (§4)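 2×10⁵ cells per well, adhered overnight, then treated 48 h at 5 or 10 μM. Cells fixed in cold 70% ethanol overnight, RNase A treated 30 min at 37 °C, PI stained 15 min at 4 °C. DNA content measured by flow cytometry; phase distribution compared with untreated control.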

A short description of series [7]: Cytotoxicity against human NCM460 cells assessed as cell viability at 50 uM incubated for 72 hrs by MTT assay. It is filed as cell-based. The following applies: read-out: Activity. The essentials:
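NCM460 colon cells exposed to compound at 0.1, 1, 2, 5, 10, 20, 30, 40 and 50 μM; viability expressed as percent. Media carried penicillin G, streptomycin and 10% FBS; culture at 37 °C, 5% CO₂.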

The subject of a further series is MDA-MB-231. In words: Antiproliferative activity against human MDA-MB-231 cells incubated for 72 hrs by MTT assay. The series is classed as functional, cell-based. The following applies: MDA-MB-231, 72 h. In a few lines: as §2
(Tetrazolium dyes change colour on reduction, which living cells bring about.)

In a further series the test system is A549. Description: Antiproliferative activity against human A549 cells incubated for 72 hrs by MTT assay. The following applies: A549, 72 h. It is filed as functional, cell-based. In a few lines: as §2
Series [8] deals with HCT-116. Description: Induction of cell cycle arrest in human HCT116 cells assessed accumulation at G2/M phase at 10 uM incubated for 48 hrs by propidium iodide staining based flow cytometry (reference value: 11.88%). It is filed as functional. In a few lines:
as §4

In series [9] the test system is HCT-116. In words: Reduction in alpha-tubulin protein expression in human HCT116 cells at 1 to 10 uM incubated for 48 hrs by Western blot analysis. The series is classed as functional, cell-based. The essentials:
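After 48 h treatment, cells lysed in buffer of 100 mM Tris-Cl pH 6.8, 4% SDS, 20% glycerol, 200 mM β-mercaptoethanol, 1 mM PMSF, aprotinin. Lysates spun 12000g for 30 min at 4 °C and protein quantified by BCA. Proteins run on 10% SDS-PAGE, semi-dry transferred to PVDF, probed overnight at 4 °C with anti-α-tubulin 1:1000 and GAPDH 1:1000 loading control, then HRP secondary. ECL detection with densitometry.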
For orientation: A western blot detects proteins with antibodies after separation by electrophoresis.

In a further series the test system is HepG2. In words: Antiproliferative activity against human HepG2 cells incubated for 72 hrs by MTT assay. It is filed as functional, cell-based. The following applies: HepG2, 72 h. In a few lines: as §2
In series [10] the test system is HCT-116. In words: Induction of apoptosis in human HCT116 cells assessed as late apoptotic cells level at 1 uM incubated for 48 hrs by Annexin V-FITC and propidium iodide staining based flow cytometry. It is filed as functional. In a few lines:
(§5)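 HCT116 seeded 2 × 10⁵ cells/well, adhered overnight, then exposed to compound for 48 h. Annexin V-FITC/PI double staining, read by flow cytometry. Early apoptotic cells counted as Annexin V+/PI− (lower right quadrant), late apoptotic as Annexin V+/PI+ (upper right). Culture at 37 °C, 5% CO₂, medium with 10% FBS and penicillin/streptomycin, DMSO ≤0.1%.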

The test system of series [11] is HCT-116. In words: Induction of apoptosis in human HCT116 cells assessed as late apoptotic cells level at 10 uM incubated for 48 hrs by Annexin V-FITC and propidium iodide staining based flow cytometry. It is filed as functional. In a few lines:
as §1

The test system of series [12] is HCT-116. In words: Induction of cell cycle arrest in human HCT116 cells assessed accumulation at G2/M phase at 5 uM incubated for 48 hrs by propidium iodide staining based flow cytometry (reference value: 11.88%). It is filed as functional. In a few lines:
as §4

The test system of another series is MKN-45. In words: Antiproliferative activity against human MKN45 cells incubated for 72 hrs by MTT assay. The series is classed as functional, cell-based. The following applies: MKN-45, 72 h. The essentials: as §2
The next series is filed under the species Danio rerio. Description: Anti-angiogenic activity in zebrafish-guided angiogenesis model assessed as reduction in inter-segmental blood vessels measured at 72 hpf by fluorescence microscopy. It is filed as functional. In a few lines: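 Tg(fli-1:EGFP) zebrafish embryos, dechorionated at 24 hpf, 20 per group, kept in embryo water containing compound at 28.5 °C for a further 48 h. All compounds screened first at 50 μM; active ones titrated for minimum effective dose. At 72 hpf embryos anesthetized in 0.016% tricaine and intersegmental vessels imaged by fluorescence microscopy. SU5416 positive control.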

The test system of series [13] is HCT-116. In words: Induction of morphological changes in human HCT116 cells assessed as induction of slow growth at 1 to 10 uM incubated for 48 hrs by Hoechst 33342 staining based fluorescence microscopy. It is filed as functional, cell-based.
For series [14], the system named is HCT-116. Description: Induction of apoptosis in human HCT116 cells assessed as early apoptotic cells level at 1 uM incubated for 48 hrs by Annexin V-FITC and propidium iodide staining based flow cytometry. It is filed as functional. The essentials:
as §5

The subject of series [15] is HCT-116. Description: Induction of morphological changes in human HCT116 cells assessed as induction of tensile deformation at 1 to 10 uM incubated for 48 hrs by Hoechst 33342 staining based fluorescence microscopy. The series is classed as functional, cell-based.
The subject of series [16] is HCT-116. Description: Induction of apoptosis in human HCT116 cells assessed as induction of chromatin congregation at 1 to 10 uM incubated for 48 hrs by DAPI staining based fluorescence microscopy. The series is classed as functional, cell-based. The following applies: in the assay text read “Hoechst 33342” for “DAPI”. The essentials: as §3
Series [17] concerns HCT-116. In words: Induction of apoptosis in human HCT116 cells assessed as early apoptotic cells level at 5 uM incubated for 48 hrs by Annexin V-FITC and propidium iodide staining based flow cytometry. It is filed as functional. In a few lines:
as §1

Series [18] relates to HCT-116. Description: Induction of cell cycle arrest in human HCT116 cells assessed reduction in accumulation at G1 phase at 5 to 10 uM incubated for 48 hrs by propidium iodide staining based flow cytometry. The series is classed as functional. In a few lines: as §4

What is called IC50 is the concentration that gives 50% inhibition. A lower IC50 goes with higher potency. On to `COc1cc(CCc2ccccc2Cl)cc(OC)c1O`, for which the Activity entry with HCT-116 [1] is “Dose-dependent effect”; in the series with HCT-116 [2], 36.9%; in the series with HCT-116 [4] it was 22.4%; in the series on HCT-116 [8], 82.47%; in the series on HCT-116 [10], 18.1%; in the series on HCT-116 [11], 37.2%. The Activity was 85.22% in the series with HCT-116 [12]; “Dose-dependent effect” with HCT-116 [13]; 24.8% with HCT-116 [14]; “Dose-dependent effect” with HCT-116 [15]; 34.5% in the series on HCT-116 [17]. The 50% inhibitory concentration (IC50) was determined as 250 nM with HCT-116 [3]; 21100 nM with MDA-MB-231; 2130 nM with A549; 2190 nM with HepG2; 24500 nM with MKN-45. In addition, the result with HCT-116 [5], in the series with HCT-116 [6], in the series with HCT-116 [9], in the series on HCT-116 [16] and with HCT-116 [18] was Active. Further, the viability at 72 h, 50 µM in [7] was determined as 84.4%. Besides, in the series listed under Danio rerio, the MED lay in the range of 0.62 to 1.25 µM.
